Screens as filed in PubChem BioAssay.
A selection: hits, their analogues and other compounds. The true share with any hit is near 1.7%.
HCV NS3 hel inh = blocks Hepatitis C virus NS3 helicase unwinding. inhibition, % at 10.9 µM. actives 0.56% (n = 290,000). NS3 helicase DNA unwinding, Cy5 molecular beacon fluorescence;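 active = inhibition above the mean of all tested compounds plus 3 SD, set per campaign, cut at about 35% in these data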;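 also: 0% = DMSO wells and 100% = thioflavine S control wells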
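Control set: DMSO versus 110 µM thioflavine S; Material: NS3 helicase fragment of HCV; Measured by: Cy5 fluorescence at 0 and 60 min, beacon hairpin quenching; Read-out basis: percent inhibition from t60/t0 fluorescence ratio; Times: reaction time 60 min, 25 °C; Repeats: single replicate; Compound dosing: single dose, 10.9 µM nominal final, DMSO 0.8% final.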
EBNA-1 inh = blocks EBNA-1 binding to DNA; EBNA-1 DNA binding, fluorescence polarization; inhibition, % at 14.8 µM; actives 0.34% (n = 300,000); AID 1950; in the data active = inhibition above about 28%
ZTA DNA inh = counter-screen for EBNA-1 inhibitors: inhibitors of Epstein-Barr virus ZTA | P03206 | ZTA-DNA binding, fluorescence polarization | inhibition, % at 11 µM | actives 0.15% (n = 320,000) | AID 2234; in the data active = inhibition above about 33%
HCV core dimer = HCV core protein dimerization inhibition; inhibition, % at 5 µM; actives 0.33% (n = 300,000); TR-FRET GST/Flag-core106 dimerization, 1536-well;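 active = inhibition above the mean of all tested compounds plus 3 SD, set per screening campaign, cut at about 45% in these data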
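System – GST-tagged and Flag-tagged HCV core protein residues 1-106 · Repeats – one well for each compound · Technique – TR-FRET 671 and 617 nm emission · Doses – one concentration, 5 µM, in 0.5% DMSO · Times – 4 h, 22.5 °C incubation · Also added – Eu donor and XL665 acceptor anti-tag antibodies · Measure – percent inhibition of core106 dimerization signal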
EBV gp42 inh = EBV gp42 inhibition. Fluorescence polarization binding assay, mP read-out. inhibition, % (tested at 21.74 µM). actives 0.42% (n = 220,000). AID 1085; in the data active = inhibition above about 50%
MEX-5 binding = C. elegans MEX-5 TCR-2 RNA binding activity. Q9XUB2. MEX-5/FITC-TCR2 RNA binding, fluorescence polarization; active compounds read low. activity score (negative = inhibition of binding), % at 10 µM. actives 0.38% (n = 300,000);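 active = inhibition past about -25% in most replicates, and total fluorescence under double the plate's negative control median, limit read from the data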;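 also: 0% = DMSO and -100% = 5 µM competing unlabeled TCR2 RNA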
Target sequence (Q9XUB2 whole entry, looked up): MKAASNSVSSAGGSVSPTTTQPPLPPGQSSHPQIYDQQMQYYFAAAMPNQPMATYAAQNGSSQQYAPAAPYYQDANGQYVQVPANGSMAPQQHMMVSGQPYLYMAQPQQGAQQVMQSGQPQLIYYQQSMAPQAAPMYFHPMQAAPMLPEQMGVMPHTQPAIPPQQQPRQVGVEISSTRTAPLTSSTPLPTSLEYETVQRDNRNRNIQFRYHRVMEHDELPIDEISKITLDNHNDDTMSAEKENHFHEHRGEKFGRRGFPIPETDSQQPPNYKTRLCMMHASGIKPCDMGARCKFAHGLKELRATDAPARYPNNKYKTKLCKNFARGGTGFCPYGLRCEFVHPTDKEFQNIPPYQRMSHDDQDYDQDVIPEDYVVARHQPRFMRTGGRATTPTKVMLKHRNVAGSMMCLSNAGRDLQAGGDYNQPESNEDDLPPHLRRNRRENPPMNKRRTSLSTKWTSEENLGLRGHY
An asterisk follows results filed as active; . = no result shown.

SMILES	HCV NS3 hel inh	EBNA-1 inh	ZTA DNA inh	HCV core dimer	EBV gp42 inh	MEX-5 binding
COc1ccc(-n2ncc(C(C)NS(=O)(=O)c3ccc(C)s3)c2C)cc1 (stereo unspecified)	-3	4	13	-6	.	0
Cc1ccc(Cn2c(=N)c(C(=O)NCc3ccco3)cc3c(=O)n4ccccc4nc32)cc1	15	-6	-17	63*	4	-2
O=C(CSc1ccsc1[N+](=O)[O-])Nc1cc(F)ccc1F	29	.	.	.	91*	-2
O=C(NCCc1ccc(Cl)cc1)c1cccc(NC2=NC3CS(=O)(=O)CC3S2)c1 (stereo unspecified)	0	12	-11	5	.	-1
O=C(O)c1cc(Cl)c2c(c1)[C@@H]1C=CC[C@@H]1[C@H](c1ccc(S(=O)(=O)N3CCOCC3)cc1)N2	26	7	11	4	-11	-26*
CCNc1ccccc(C(=O)/C=C/c2ccc3c(c2)OCO3)c1=O	16	-21	15	50*	6	-5
CCCCCCN(C(=O)CCCCCN1C(=O)NC(c2ccc(-c3ccccc3)cc2)C(C(=O)OCc2ccccc2)=C1C)C(C(=O)NCCCC)c1ccc(O)cc1 (stereo unspecified)	22	.	.	.	-11	.
COC(=O)CCC(=O)OC1(C)C(=O)C=C2C=C(c3ccsc3)OC=C2C1=O (stereo unspecified)	.	17	22	10	.	-41*
CCN(CC)S(=O)(=O)c1ccc(OC)c(NC(=O)Cc2cccs2)c1	16	2	-5	50*	42	-2
O=C(O)C1Nc2c(cccc2C(F)(F)F)C2C=CCC12 (stereo unspecified)	7	.	.	.	.	-29*
O=C(/C=C(\O)c1ccc(Cl)cc1)C(=O)NNC(=O)C(O)(c1ccccc1)c1ccccc1	54*	3	-21	15	-20	.
COc1ccc(NN=Nc2nc3c([nH]2)c(=O)n(C)c(=O)n3C)cc1	-5	4	1	-7	-18	-2
COc1ccc(C2C=C(c3ccc(Cl)cc3)Nc3nc(NC(C)=O)nn32)cc1 (stereo unspecified)	-10	-1	0	9	106*	.
CCOc1ccc(/C=N/NC(=O)c2cc(-c3ccco3)nc3ccccc23)cc1	34	2	5	24	2	-3
O=C(Nc1cccc(S(=O)(=O)NC2=NCCC2)c1)c1cc(-c2ccco2)nc2ccccc12	45*	-1	-14	76*	82*	-2
NS(=O)(=O)c1ccc(N/N=C/C=C/c2ccccc2[N+](=O)[O-])cc1	-8	-8	9	-11	.	-1
O=C(O)CSc1cc(C(=O)c2cc(F)ccc2O)cn2c(=O)c3c(-c4ccccc4)csc3nc12	23	15	24	52*	6	-2
CC1=C(C(=O)OCc2ccccc2)C(c2ccc([N+](=O)[O-])cc2)NC(=O)N1C (stereo unspecified)	-13	-7	-5	-7	.	0
CCOc1ccc(S(=O)(=O)N(C)c2ccc(OCC(=O)Nc3nc4ccccc4s3)cc2)cc1	-2	11	-2	17	-15	.
O=S(=O)(Nc1cc2nc3ccccc3nc2n1Cc1ccccc1)c1ccc(Cl)cc1	16	8	31	5	121*	1
Cc1cc(N2CCOCC2)ccc1/C=C1\NC(=O)N(CC(=O)Nc2ccc(F)cc2)C1=O	6	15	-15	-6	-5	-12
Cc1nc2ccccn2c1C(=O)NCc1ccc2c(c1)OCO2	-10	-20	-11	-2	-8	0
COc1ccc(C(=O)NNC(=O)CSc2nnc(-c3cccnc3)n2C)cc1	-1	-1	15	0	-2	-1
CC(=O)/C(N=Nc1nc2c([nH]1)c(=O)n(C)c(=O)n2C)=C(\C)O	26	-9	11	9	15	-36*
Cc1ccccc1NN=Nc1nc2c([nH]1)c(=O)n(C)c(=O)n2C	-3	2	3	-8	-26	.
SMILES	HCV NS3 hel inh	EBNA-1 inh	ZTA DNA inh	HCV core dimer	EBV gp42 inh	MEX-5 binding
O=S(=O)(NNC(=S)Nc1ccc(S(=O)(=O)Nc2ncccn2)cc1)c1ccc(Br)cc1	3	10	5	10	.	-99*
O=C(COC(=O)c1ccc(CSc2ccc(Cl)cc2)cc1)Nc1ccccc1	-10	29*	3	10	-4	0
Cc1ccc(C(=O)NCC(=O)OCCCOC(=O)CNC(=O)c2ccc(C)c(C)c2)cc1C	.	.	6	.	.	.
CC(Cc1ccc(O)c(O)c1)C(C)Cc1ccc(O)c(O)c1 (stereo unspecified)	.	-5	-5	6	.	-36*
COc1ccccc1Nc1ncc(-c2cccs2)s1	2	-2	9	50*	0	2
O=C(N/N=C/c1sc(N2CCOCC2)nc1-c1ccccc1)c1ccccc1F	13	-1	0	1	-2	-1
Cc1cc(/C=C2\SC(=Nc3ccccc3)NC2=O)c(C)n1-c1ccc(S(N)(=O)=O)cc1	5	-9	-10	63*	-40	-1
CCc1c(C)sc(NC(=O)Cc2ccccc2C)c1C(=O)N1CCOCC1	11	6	8	12	.	0
O=C(NCCN1CCCC1)c1ccc(Br)cc1	13	-19	-2	-5	.	2
N#Cc1c(-c2ccccc2Cl)cc(-c2ccccc2)[nH]c1=S	-14	5	17	26	11	-1
Cc1ccc(S(=O)(=O)N2Cc3ccccc3CC2C(=O)Nc2ccc3c(c2)OCO3)cc1 (stereo unspecified)	-1	2	4	54*	-25	-1
CC(=O)O/N=C(\N)c1cnn2c(C(F)(F)F)cc(C(F)(F)F)nc12	1	13	22	4	-11	0
COc1ccc(C2CC(c3cccs3)=NN2C(=O)CSc2nc(=O)n3ccc(C)cc3n2)cc1 (stereo unspecified)	.	-8	-5	48*	.	5
O=C(COC(=O)c1cc([N+](=O)[O-])ccc1NCc1ccccc1)NC1CCCc2ccccc21 (stereo unspecified)	5	-18	-4	59*	-14	-2
C1CCC(c2nn3c(-c4n[nH]c5c4CCC5)nnc3s2)CC1	1	5	9	51*	-13	1
N=c1oc2cc(O)ccc2cc1C(=O)Nc1ccccn1	-1	-3	9	-2	77*	.
CN(C)c1c2ccccc2nc2c(F)c(F)c(F)c(F)c12	-11	-7	-2	9	-74	2
Cc1ccc(S(=O)(=O)N2CCN(c3nc(C(C)C)c4c(c3C#N)CC(C)(C)OC4)CC2)cc1	-6	88*	70*	6	-45	0
O=C(Nc1ccc(NC(=S)NC(=O)C(c2ccccc2)c2ccccc2)cc1)c1ccccc1	0	8	-11	57*	.	0
